How the values were obtained:
Rattus norvegicus [1] = test: Effect on lower lip retraction in Wistar rat at 5 mg/kg; format: functional
Outline: (§1)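 Male Wistar rats (290–310 g) dosed ip in 1% Tween 80 (2 ml/kg), caged singly; lower lip retraction scored 15, 30 and 45 min after dosing as 0 (incisors not visible), 0.5 (partly) or 1 (completely visible), totals up to 3 per rat. n = 6 per group; one-way ANOVA followed by Dunnett's test.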

Rattus norvegicus [2] = test: Effect on lower lip retraction in Wistar rat at 10 mg/kg; format: functional; outline: as §1
Rattus norvegicus [3] = test: Effect on lower lip retraction in Wistar rat at 20 mg/kg; format: functional; outline: as §1
Rattus norvegicus [4] = test: Effect on 8-OH-DPAT-induced lower lip retraction in Wistar rat at 5 mg/kg; format: functional
Rattus norvegicus [5] = test: Effect on 8-OH-DPAT-induced lower lip retraction in Wistar rat at 10 mg/kg; format: functional
Rattus norvegicus [6] = test: Effect on 8-OH-DPAT-induced lower lip retraction in Wistar rat at 20 mg/kg; format: functional
[7] = biological target: T1, 5-hydroxytryptamine receptor 1A (Rattus norvegicus, UniProt P19327); test: Displacement of [3H]8-OH-DPAT from 5HT1A in rat hippocampal membranes; format: cell membranes, Hippocampus, Membrane
T1 sequence (P19327 whole entry): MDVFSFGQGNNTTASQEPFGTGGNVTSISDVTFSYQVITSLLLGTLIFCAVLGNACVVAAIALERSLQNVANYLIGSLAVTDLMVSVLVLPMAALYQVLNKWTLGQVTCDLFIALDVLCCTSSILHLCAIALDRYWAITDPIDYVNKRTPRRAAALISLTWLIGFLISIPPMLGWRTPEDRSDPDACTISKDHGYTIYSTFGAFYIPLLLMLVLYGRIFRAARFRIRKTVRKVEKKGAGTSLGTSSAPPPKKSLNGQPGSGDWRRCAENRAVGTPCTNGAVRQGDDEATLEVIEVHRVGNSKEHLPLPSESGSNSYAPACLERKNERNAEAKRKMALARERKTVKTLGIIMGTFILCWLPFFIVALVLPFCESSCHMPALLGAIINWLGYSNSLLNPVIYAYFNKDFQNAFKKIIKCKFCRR
Outline: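 Rat hippocampal membranes, [3H]-8-OH-DPAT as radioligand, 5-HT defining nonspecific binding. 7–9 drug concentrations run in triplicate, at least three separate experiments. Filtration through GF/B filters with three ice-cold buffer washes, scintillation counting. Ki from non-linear regression of binding isotherms via Cheng-Prusoff equation.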

D(2) dopamine receptor = D(2) dopamine receptor (Rattus norvegicus, UniProt P61169); test: Displacement of [3H]spiperone from dopamine D2 receptor in rat striatal membranes; format: cell membranes, Membrane
Outline: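 Competition binding on rat striatal membranes using [3H]-spiperone, butaclamol for nonspecific binding; filtration through GF/B filters and scintillation counting. Run at two compound concentrations, each in triplicate, and affinity expressed as estimated Ki.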

[8] = Displacement of [3H]prazosin from adrenergic alpha1 receptor in rat cortical membranes; format: cell membranes, Membrane
Outline: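 Rat cortical membranes with [3H]-prazosin; phentolamine defines nonspecific binding. 7–9 drug concentrations in triplicate, at least three separate experiments; stopped by GF/B filtration with three ice-cold buffer washes, bound radioactivity by liquid scintillation counting; Ki from non-linear regression and Cheng-Prusoff equation.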

[9] = biological target: 5-hydroxytryptamine receptor 7 (Homo sapiens, UniProt P34969); test: Displacement of [3H]5-CT from human 5HT7 expressed in HEK293 cells; format: cell-based
Outline: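 HEK293 cells stably transfected with human 5-HT7(b) cDNA; membranes (10 µg protein) incubated 1 h at 37 °C in 50 mM Tris-HCl pH 7.4 with 4 mM MgCl2, 0.1 mM pargyline, 0.1% ascorbic acid, 0.5 nM [3H]-5-CT and 7–9 test concentrations in triplicate; 10 µM 5-HT defines nonspecific binding. GF/B filtration, scintillation counting; Ki via Cheng-Prusoff from ≥3 experiments.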

Mus musculus [10] = organism: Mus musculus; details: Swiss Albino, 5 mg/kg
Mus musculus [11] = organism: Mus musculus; details: Swiss Albino, 2.5 mg/kg
Mus musculus [12] = organism: Mus musculus; details: Swiss Albino, 5 mg/kg; remark: listed apart in the source
Mus musculus [13] = organism: Mus musculus; details: Swiss Albino, 2.5 mg/kg; remark: listed apart in the source
Mus musculus [14] = organism: Mus musculus; details: Swiss Albino, 5 mg/kg; remark: listed apart in the source
Mus musculus [15] = organism: Mus musculus; details: Swiss Albino, 5 mg/kg; remark: listed apart in the source
Mus musculus [16] = organism: Mus musculus; details: Swiss Albino, 5 mg/kg; remark: listed apart in the source
Mus musculus [17] = organism: Mus musculus; details: Swiss Albino, 2.5 mg/kg; remark: listed apart in the source
Mus musculus [18] = organism: Mus musculus; details: Swiss Albino, 5 mg/kg; remark: listed apart in the source
Mus musculus [19] = organism: Mus musculus; details: Swiss Albino, 2.5 mg/kg; remark: listed apart in the source
Mus musculus [20] = test: Anxiolytic activity in Swiss Albino mouse assessed as number of punished crossings for 60 secs at 2.5 mg/kg administered 30 mins before the test by four-plate test; format: functional
Outline: (§2)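 Male Albino Swiss mice (24–28 g), compound suspended in 1% aqueous Tween 80, given ip (10 ml/kg). Mouse placed in box with four metal floor plates, 15 s exploration, then floor electrified (120 V, 0.5 s) at each plate-to-plate crossing, no new shock for 3 s. Punished crossings counted over 60 s. n = 9-10/group; one-way ANOVA then Dunnett's test.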

Mus musculus [21] = test: Anxiolytic activity in Swiss Albino mouse assessed as number of punished crossings for 60 secs at 5 mg/kg administered 30 mins before the test by four-plate test; format: functional
Outline: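 Male Albino Swiss mice dosed ip (1% aqueous Tween 80, 10 ml/kg) 30 min beforehand. Opaque box floored with four metal plates; 15 s free exploration, then each plate-to-plate crossing triggers a 0.5 s, 120 V floor shock, with no new shock for 3 s if running continues. Punished crossings counted over 60 s; n = 9-10, ANOVA plus Dunnett's test.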

Mus musculus [22] = test: Anxiolytic activity in Swiss Albino mouse assessed as number of punished crossings for 60 secs at 10 mg/kg administered 30 mins before the test by four-plate test; format: functional; outline: as §2
Mus musculus [23] = test: Antidepressant activity in Swiss Albino mouse assessed as immobility time during final 4 mins of 6 mins session at 5 mg/kg administered 30 mins before the test by forced-swimming test; format: functional
Outline: (§3)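 Male Albino Swiss mice (24–28 g), compound given ip in 1% aqueous Tween 80 (10 ml/kg), 30 min before test. Mouse placed singly in glass cylinder (25 cm high, 10 cm diameter) holding 6 cm water at 23–25 °C for 6 min; immobility (floating, only small head-keeping movements) timed over last 4 min. n = 9-10 per group; one-way ANOVA then Dunnett's test.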

Mus musculus [24] = test: Antidepressant activity in Swiss Albino mouse assessed as immobility time during final 4 mins of 6 mins session at 10 mg/kg administered 30 mins before the test by forced-swimming test; format: functional; outline: as §3
Mus musculus [25] = test: Effect on locomotor activity in Swiss Albino mouse assessed as number of crossings in 6 mins at 5 mg/kg administered 30 mins before the test; format: functional
Outline: (§4)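 Male Albino Swiss mice (24–28 g) given compound ip (suspension in 1% aqueous Tween 80, 10 ml/kg). Animals housed singly in plastic cages in a multichannel photobeam activity monitor. Ambulation crossings counted over first 6 min and over 30-min session. n = 9-10/group; one-way ANOVA then Dunnett's test.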

Mus musculus [26] = test: Effect on locomotor activity in Swiss Albino mouse assessed as number of crossings in 30 mins at 5 mg/kg administered 30 mins before the test; format: functional
Outline: (§5)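 Male Albino Swiss mice given compound ip (1% Tween 80, 10 ml/kg) 30 min before placement singly in plastic cages in a multichannel photobeam activity monitor; ambulation crossings counted over the first 6 min and over a 30 min session. n = 9-10 per group; ANOVA then Dunnett's test.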

Mus musculus [27] = test: Effect on locomotor activity in Swiss Albino mouse assessed as number of crossings in 6 mins at 10 mg/kg administered 30 mins before the test; format: functional; outline: as §4
Mus musculus [28] = test: Effect on locomotor activity in Swiss Albino mouse assessed as number of crossings in 30 mins at 10 mg/kg administered 30 mins before the test; format: functional; outline: as §5
Mus musculus [29] = test: Anxiolytic activity in Swiss Albino mouse assessed as number of punished crossings for 60 secs at 1.25 mg/kg administered 30 mins before the test by four-plate test; format: functional; outline: as §2
Rattus norvegicus [30] = test: Effect on lower lip retraction in Wistar rat at 2.5 mg/kg; format: functional; outline: as §1
Rattus norvegicus [31] = test: Effect on 8-OH-DPAT-induced lower lip retraction in Wistar rat at 2.5 mg/kg; format: functional
Mus musculus [32] = organism: Mus musculus; details: Swiss Albino, 10 mg/kg
Mus musculus [33] = organism: Mus musculus; details: Swiss Albino, 20 mg/kg
Mus musculus [34] = organism: Mus musculus; details: Swiss Albino, 10 mg/kg; remark: listed apart in the source
Mus musculus [35] = organism: Mus musculus; details: Swiss Albino, 20 mg/kg; remark: listed apart in the source
Mus musculus [36] = organism: Mus musculus; details: Swiss Albino, 20 mg/kg; remark: listed apart in the source
Mus musculus [37] = organism: Mus musculus; details: Swiss Albino, 10 mg/kg; remark: listed apart in the source
Mus musculus [38] = organism: Mus musculus; details: Swiss Albino, 10 mg/kg; remark: listed apart in the source
Mus musculus [39] = organism: Mus musculus; details: Swiss Albino, 20 mg/kg; remark: listed apart in the source
Mus musculus [40] = organism: Mus musculus; details: Swiss Albino, 10 mg/kg; remark: listed apart in the source
Mus musculus [41] = organism: Mus musculus; details: Swiss Albino, 20 mg/kg; remark: listed apart in the source
Rattus norvegicus [42] = test: Effect on lower lip retraction in Wistar rat at 0.1 mg/kg; format: functional; outline: as §1
Rattus norvegicus [43] = test: Effect on 8-OH-DPAT-induced lower lip retraction in Wistar rat at 0.1 mg/kg; format: functional

Sequence of 5-hydroxytryptamine receptor 7 (P34969 whole entry): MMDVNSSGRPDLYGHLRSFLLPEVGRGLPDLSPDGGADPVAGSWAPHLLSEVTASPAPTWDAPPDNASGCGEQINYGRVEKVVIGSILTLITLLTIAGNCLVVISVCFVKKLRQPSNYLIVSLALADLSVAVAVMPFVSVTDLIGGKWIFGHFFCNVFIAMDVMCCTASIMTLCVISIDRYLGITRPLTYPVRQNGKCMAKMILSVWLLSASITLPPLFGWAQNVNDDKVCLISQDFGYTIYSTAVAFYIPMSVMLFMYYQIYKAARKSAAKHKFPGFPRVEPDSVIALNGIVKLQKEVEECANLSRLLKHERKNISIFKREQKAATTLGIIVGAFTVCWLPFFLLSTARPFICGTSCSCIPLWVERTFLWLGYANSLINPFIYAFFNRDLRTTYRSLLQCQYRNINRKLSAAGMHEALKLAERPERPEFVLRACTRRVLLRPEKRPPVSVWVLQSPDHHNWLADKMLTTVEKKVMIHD
Sequence of D(2) dopamine receptor (P61169 whole entry): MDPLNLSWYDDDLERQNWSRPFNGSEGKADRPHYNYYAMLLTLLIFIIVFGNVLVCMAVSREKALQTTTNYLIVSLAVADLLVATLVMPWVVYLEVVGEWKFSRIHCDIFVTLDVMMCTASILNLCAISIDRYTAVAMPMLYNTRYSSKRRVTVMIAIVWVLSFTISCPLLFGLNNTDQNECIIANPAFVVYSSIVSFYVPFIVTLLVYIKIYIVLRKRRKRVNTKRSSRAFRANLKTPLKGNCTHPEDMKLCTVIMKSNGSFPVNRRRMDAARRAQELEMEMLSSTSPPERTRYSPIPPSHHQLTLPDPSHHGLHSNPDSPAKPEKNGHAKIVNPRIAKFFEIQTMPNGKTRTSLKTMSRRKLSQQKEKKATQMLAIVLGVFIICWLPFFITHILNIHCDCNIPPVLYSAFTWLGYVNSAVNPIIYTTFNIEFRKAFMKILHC

## O=C1C2=C(CCCC2)C(=O)N1C1CCC(N2CCN(c3cccc(C(F)(F)F)c3)CC2)CC1 (stereo unspecified)
Rattus norvegicus [1]
  Activity: 1.8
Rattus norvegicus [2]
  Activity: 2
Rattus norvegicus [3]
  Activity: 2
Rattus norvegicus [4]
  Activity: 2.5
Rattus norvegicus [5]
  Activity: 1.9
Rattus norvegicus [6]
  Activity: 1.8
[7]
  Ki: 0.3 nM
D(2) dopamine receptor
  Ki: 2640 nM
[8]
  Ki: 4 nM
[9]
  Ki: > 5000 nM
Mus musculus [10]
  deltaT: -0.7 °C
Mus musculus [11]
  deltaT: -0.4 °C
Mus musculus [12]
  deltaT: -0.3 °C
Mus musculus [13]
  deltaT: 0.1 °C
Mus musculus [14]
  deltaT: 0.2 °C
Mus musculus [15]
  deltaT: 0.1 °C
Mus musculus [16]
  deltaT: -1.2 °C
Mus musculus [17]
  deltaT: -0.4 °C
Mus musculus [18]
  deltaT: -1.4 °C
Mus musculus [19]
  deltaT: -0.5 °C

## CC1(C)CC(=O)N(CCCCN2CCN(c3cccc(C(F)(F)F)c3)CC2)C(=O)C1
Mus musculus [20]
  Activity: 5.3
Mus musculus [21]
  Activity: 6.9
Mus musculus [22]
  Activity: 7.6
Mus musculus [23]
  Activity: 157.7 s
[8]
  Ki: 127 nM
[9]
  Ki: 46 nM
Mus musculus [24]
  Activity: 112.1 s
Mus musculus [25]
  Activity: 121.7
Mus musculus [26]
  Activity: 730.8
Mus musculus [27]
  Activity: 23
Mus musculus [28]
  Activity: 265.1

## CN1C(=O)CN=C(c2ccccc2)c2cc(Cl)ccc21 [DIAZEPAM]
Mus musculus [20]
  Activity: 6.8
Mus musculus [21]
  Activity: 6.7
Mus musculus [29]
  Activity: 5.5

## O=C1C2=C(CCCC2)C(=O)N1CCCCN1CCN(c2cccc(C(F)(F)F)c2)CC1
Rattus norvegicus [30]
  Activity: 1.9
Rattus norvegicus [1]
  Activity: 2.2
Rattus norvegicus [2]
  Activity: 2.2
Rattus norvegicus [31]
  Activity: 2.3
Rattus norvegicus [4]
  Activity: 1.5
Rattus norvegicus [5]
  Activity: 1.1
[7]
  Ki: 5.9 nM
D(2) dopamine receptor
  Ki: > 5000 nM
[8]
  Ki: 30 nM
[9]
  Ki: 134 nM
Mus musculus [32]
  deltaT: 0 °C
Mus musculus [33]
  deltaT: -1.3 °C
Mus musculus [34]
  deltaT: 0 °C
Mus musculus [35]
  deltaT: -1.1 °C
Mus musculus [36]
  deltaT: -0.6 °C
Mus musculus [37]
  deltaT: -0.2 °C
Mus musculus [38]
  deltaT: 0.2 °C
Mus musculus [39]
  deltaT: -1.8 °C
Mus musculus [40]
  deltaT: 0 °C
Mus musculus [41]
  deltaT: -1.3 °C

## COc1ccccc1N1CCN(CCN(C(=O)C2CCCCC2)c2ccccn2)CC1 [WAY-100,635]
Rattus norvegicus [42]
  Activity: 0
Rattus norvegicus [43]
  Activity: 0.2
